Legend:
[1] = molecular target: T1, ovine COX-1 (Ovis aries, UniProt P05979); assay: COX-1 inhibitor screening assay kit; format: biochemical
T1 sequence (P05979 25-600): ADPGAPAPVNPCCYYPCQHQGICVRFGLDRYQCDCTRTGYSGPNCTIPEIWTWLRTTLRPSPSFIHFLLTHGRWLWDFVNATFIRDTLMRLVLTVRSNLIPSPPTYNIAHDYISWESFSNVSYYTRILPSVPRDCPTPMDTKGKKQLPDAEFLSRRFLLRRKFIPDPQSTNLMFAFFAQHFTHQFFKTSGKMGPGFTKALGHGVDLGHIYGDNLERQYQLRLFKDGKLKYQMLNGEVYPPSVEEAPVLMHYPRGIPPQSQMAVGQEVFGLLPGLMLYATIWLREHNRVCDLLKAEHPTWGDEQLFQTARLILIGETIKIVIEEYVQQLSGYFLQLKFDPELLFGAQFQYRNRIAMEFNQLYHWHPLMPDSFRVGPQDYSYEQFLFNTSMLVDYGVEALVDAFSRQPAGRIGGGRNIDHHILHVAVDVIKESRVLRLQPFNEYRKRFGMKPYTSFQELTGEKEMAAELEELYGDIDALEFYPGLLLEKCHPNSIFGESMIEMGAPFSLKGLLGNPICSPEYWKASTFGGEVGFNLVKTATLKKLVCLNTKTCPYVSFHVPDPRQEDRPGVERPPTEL

[2] = molecular target: T2, human recombinant COX-2 (Homo sapiens, UniProt P35354); assay: COX-2 inhibitor screening assay kit; format: biochemical; details: for IC50 COX-1/COX-2 (in vitro COX-2 selectivity index): IC50 of COX-1/COX-2
T2 sequence (P35354 18-604): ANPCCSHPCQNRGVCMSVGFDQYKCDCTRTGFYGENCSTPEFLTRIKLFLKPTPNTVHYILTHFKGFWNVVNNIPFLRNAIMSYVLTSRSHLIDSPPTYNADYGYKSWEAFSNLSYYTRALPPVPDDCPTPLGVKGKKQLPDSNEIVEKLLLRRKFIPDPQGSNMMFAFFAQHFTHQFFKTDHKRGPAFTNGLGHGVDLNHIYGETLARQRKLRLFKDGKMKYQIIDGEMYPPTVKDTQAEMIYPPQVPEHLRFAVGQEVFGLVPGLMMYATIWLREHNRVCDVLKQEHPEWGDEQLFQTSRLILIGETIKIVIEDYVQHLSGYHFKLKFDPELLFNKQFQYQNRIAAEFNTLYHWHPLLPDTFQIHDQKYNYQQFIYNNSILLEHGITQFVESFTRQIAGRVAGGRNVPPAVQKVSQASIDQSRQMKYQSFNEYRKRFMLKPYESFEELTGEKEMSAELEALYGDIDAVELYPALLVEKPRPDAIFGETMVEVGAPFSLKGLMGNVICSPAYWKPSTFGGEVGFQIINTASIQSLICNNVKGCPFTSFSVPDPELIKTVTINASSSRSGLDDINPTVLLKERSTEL

[3] = DPPH free radical scavenging assay; details: at a concentration of 1000 μg mL^−1
Procedure, shortened: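 DPPH 0.1 mM in ethanol, 1 mL, added to 3 mL of test compound solution in ethanol at 1000 μg mL−1. The mixture was shaken vigorously, left 30 min at room temperature, and absorbance read at 517 nm. Ascorbic acid served as reference, run in triplicate. % scavenging = (A0 − A1)/A0 × 100, where A0 is control-reaction absorbance and A1 is absorbance with sample.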

| SMILES | IC50 [1] [µM] | IC50 [2] [µM] | IC50 COX-1/COX-2 (in vitro COX-2 selectivity index) [2] [µM] | DPPH scavenging% ([3]; listed as Comp. 4) [%] | DPPH scavenging% [3] [%] | DPPH scavenging% ([3]; listed as Comp. 11) [%] |
| --- | --- | --- | --- | --- | --- | --- |
| NC1=NC(=S)NC12CCCCC2 [Compound 4, 4-Amino-1,3-diazaspiro[4.5]dec-3-ene-2-thione] | 7.5 | 0.135 | 55.56 | 61.1 | – | – |
| O=C1CCC(=O)C2(CCCCC2)N1 [Compound 6, 1-Azaspiro[5.5]undecane-2,5-dione] | 11.5 | 0.089 | 129.21 | – | 74.4 | – |
| Cc1cc(-c2ccccc2)c2c(n1)C1(CCCCC1)NC2=O [Compound 17, 2′-Methyl-4′-phenylspiro[cyclohexane-1,7′-pyrrolo[3,4-b]pyridin]-5′(6′H)-one] | 8 | 0.099 | 80.81 | – | – | – |
| O=C1O[C@H]([C@@H](O)CO)C(O)=C1O [Ascorbic acid, ascorbic acid, reference compound] | – | – | – | – | 97 | – |
| O=C1NC2(CCCCC2)c2[nH]c(=S)nc(-c3ccccc3)c21 [Compound 14, 4′-Phenyl-2′-thioxo-1′,2′-dihydrospiro[cyclohexane-1,7′-pyrrolo[3,4-d]pyrimidin]-5′(6′H)-one] | 6 | 0.08 | 75.00 | – | 66.5 | – |
| O=C1NC2(CCCCC2)c2nc3c(c(-c4ccccc4)c21)CCCC3 [Compound 11, 9′-Phenyl-5′,6′,7′,8′-tetrahydrospiro[cyclohexane-1,3′-pyrrolo[3,4-b]quinolin]-1′(2′H)-one] | 10.5 | 0.06 | 175.00 | – | – | 86.1 |
